A selection: hits, their analogues and other compounds. The true share with any hit is near 1.5%.
APJ ag: activates the human apelin receptor APJ | P35414 | CHO-K1 APJ PathHunter beta-arrestin, luminescence; 0% DMSO wells, 100% apelin | activation, % at 20 µM | 330,000 tested, 0.11% active | AID 2520;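 active = activation more than six SD over the plate average, tested at 20 µM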
Target sequence (P35414 whole entry, looked up): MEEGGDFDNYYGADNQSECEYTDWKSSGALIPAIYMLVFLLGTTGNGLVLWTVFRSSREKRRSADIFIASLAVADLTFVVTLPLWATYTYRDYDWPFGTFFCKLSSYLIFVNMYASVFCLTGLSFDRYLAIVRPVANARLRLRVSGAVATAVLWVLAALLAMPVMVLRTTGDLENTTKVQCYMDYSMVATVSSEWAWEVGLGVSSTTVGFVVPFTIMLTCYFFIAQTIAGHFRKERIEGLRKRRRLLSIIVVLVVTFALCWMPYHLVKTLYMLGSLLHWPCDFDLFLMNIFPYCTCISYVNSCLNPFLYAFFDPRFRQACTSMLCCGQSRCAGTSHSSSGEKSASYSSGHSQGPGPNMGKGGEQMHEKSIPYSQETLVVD
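Test system: CHO-K1 APJ beta-arrestin complementation cell line | Compound: Single test compound dose, 20 µM final, 1% DMSO | Incubation: Compound 90 min 25 °C, reagent 1 h | Measured by: beta-gal luminescence | Read-out basis: APJ–arrestin association signal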
CCR6 antag: blocks CCL20-driven beta-arrestin recruitment at human CCR6 | P51684 | inhibition, % at 20 µM | 340,000 tested, 0.49% active | CHO-K1 CCR6 PathHunter beta-arrestin, luminescence, CCL20-stimulated | AID 493098;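 active = compounds whose inhibition of the agonist-driven luminescence signal at 20 µM reaches about 50%, limit read from the data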;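 note: cells stimulated with CCL20 at 14 nM final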
EBI2 antag: blocks human EBI2 receptor beta-arrestin signaling. P32249. EBI2 beta-arrestin recruitment, luminescence, 7a,25-OHC stimulated. inhibition, % at 5 µM. 360,000 tested, 0.81% active. AID 651636; in the data active = inhibition above about 38%;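 note: enzyme fragment complementation signal reports receptor beta-arrestin coupling in cells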
APJ antagonist: antagonists of human APJ apelin receptor | AID 2521 | 330,000 tested, 0.32% active | CHO-K1 APJ beta-arrestin complementation, luminescence | inhibition, % at 20 µM;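 active = inhibition above about 40% at 20 µM, limit read from the data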;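 note: cells challenged with 10 nM apelin-13 agonist together with compound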
CXCR6 block: inhibitors of human CXCR6 receptor; inhibition, % at 20 µM; O00574; CHO-K1 PathHunter CXCR6 beta-arrestin, luminescence; 360,000 tested, 0.36% active; in the data active = inhibition above about 34%, passing the limit was not always enough;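 note: antagonist mode with CXCL16 agonist at 10 nM final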
Large screens that a line does not name were inactive; ! = a repeat was not active.

O=C(NNC(=S)NC1CC2C=CC1C2)c1cccnc1 (configuration not stated)	none
O=C(/C=C/c1ccccn1)c1cc(Br)ccc1O	CCR6 antag 59.3
C/C(=N\NC(=S)NCc1ccccc1)c1ccc(C(C)(C)C)cc1	CCR6 antag 62
CNC(=S)N1N=C(c2ccc(Br)cc2)CC1c1ccc(N(C)C)cc1 (configuration not stated)	EBI2 antag 94
CN1CCN(C(=O)/C=C/c2ccc3c(c2)OCO3)CC1	none
COC(=O)CSc1nc(N)c2c3c(sc2n1)C(c1ccccc1)SC(c1ccccc1)C3 (configuration not stated)	EBI2 antag 55
COc1ccc(OCCNC(=O)c2ccc(C)cc2)cc1	none
CS(=O)(=O)c1ncc(Cl)c(C(=O)Nc2ccc3ccccc3c2)n1	CCR6 antag 81.4, EBI2 antag 56.9, CXCR6 block 69.7 (no result: APJ ag, APJ antagonist)
O=C(N/N=C/c1cccc([N+](=O)[O-])c1O)c1cccs1	CCR6 antag 64
Cc1ccc(O)c(NC(=O)c2cc(-c3cccs3)on2)c1	none
c1ccc(NC2=NCCN2CCC2CCCCC2)cc1	none
Cc1cccc(C)c1-n1nnnc1C(c1ccnc2ccccc12)N1CCN(C(=O)OC(C)(C)C)CC1 (configuration not stated)	none (no result: APJ ag, CCR6 antag, APJ antagonist)
O=C(/C=C/c1ccccn1)c1ccc(Br)cc1O	none (no result: APJ ag, APJ antagonist)
COc1ccccc1OCCNC(=O)C(c1ccccc1)c1ccccc1	none
Cc1nc(CS(=O)(=O)c2ccccc2)cc(Sc2ccccc2Cl)n1	none
COc1ccc(OC)c(NC(=O)CSc2nc(N3CCOCC3)nc(N3CCOCC3)n2)c1	none
Cc1nn(-c2ccccc2)c2sc(C(=O)N(CC(=O)NC(C)(C)C)Cc3ccco3)cc12	CCR6 antag 56.7
Cc1ccc(CN2C(=O)C(Cc3ccccc3)Nc3ncnc(N4CCCCC4)c32)cc1 (configuration not stated)	CCR6 antag 51, CXCR6 block 41!
Nc1nc(-c2ccccc2)c(N=Nc2ccccc2Cl)s1	CCR6 antag 62.5, CXCR6 block 57.1
CC1(C)CCCC2(C)C1CCC1(C)OC(=O)CCC12 (configuration not stated)	none (no result: APJ ag, CCR6 antag, APJ antagonist)
Cc1ccc(C(c2cc(Cl)c3cccnc3c2O)N2CCN(C)CC2)cc1 (configuration not stated)	CCR6 antag 56.9
COc1cc(/C=C2\SC(N3CCC(C)CC3)=NC2=O)ccc1O	EBI2 antag 40
CC(C)(C)c1cc(C(c2cccnc2)N2CCN(CCO)CC2)cc(C(C)(C)C)c1O (configuration not stated)	CCR6 antag 62
CC1CC(C)CN(S(=O)(=O)N2CCCC(C(=O)NCc3ccccc3Cl)C2)C1 (configuration not stated)	CCR6 antag 56
COc1ccc(-c2nc(-c3ccc4c(c3)OCO4)[nH]c2-c2ccc(OC)cc2)cc1	EBI2 antag 48
CCN(CC)c1ccc(/C=C2/C(=O)c3ccc(C(=O)O)cc3C2=O)cc1	CCR6 antag 77.3, CXCR6 block 55.5 (no result: APJ ag, APJ antagonist)
O=C1/C(=C/c2ccc(O)c([N+](=O)[O-])c2)SC(=S)N1Cc1ccccc1	CCR6 antag 54, APJ antagonist 50, CXCR6 block 44
Cc1cc(C)c2oc(C(=O)N3CCN(C)CC3)cc(=O)c2c1	none
O=C(N/N=C/c1cc([N+](=O)[O-])ccc1O)C1CCCCC1	EBI2 antag 75.8
COc1cc2c(cc1OC)C(c1ccc(-c3ccc(Cl)c(Cl)c3)o1)=NCC2	EBI2 antag 65.5
COc1ccc(CCNC(=O)CCCN2C(=O)c3ccccc3C2=O)cc1	none
COc1ccc(N2C(=O)CC(Sc3ncn[nH]3)C2=O)c(OC)c1 (configuration not stated)	CCR6 antag 79
COc1cccc(NC(=O)N2CCN(c3cccc(C)c3C)CC2)c1	EBI2 antag 78.0
O=C(Cn1nc(C(F)F)cc1C(F)F)NNC(=S)Nc1ccc([N+](=O)[O-])cc1	APJ antagonist 49
CCCCN(C=O)c1c(CC)nc2c(OCC(=O)c3ccc(F)cc3)cccn12	none (no result: APJ ag, CCR6 antag, APJ antagonist)
N#Cc1ccc(-c2ccc(OCC(=O)NN=Cc3ccncc3)cc2)cc1	none
CSCCC(NC(=O)c1ccccc1)C(=O)N1CC(C)OC(C)C1 (configuration not stated)	none
N#C/C(=C\c1cccc([N+](=O)[O-])c1)C(=O)NCc1ccc(Cl)cc1	CXCR6 block 65.1 (no result: APJ ag, CCR6 antag, APJ antagonist)
CCn1cnc2cc(NCc3ccc(OC)cc3)ccc21	none
COc1ccc(C(C[N+](=O)[O-])C2(c3ccc(OC)c(OC)c3)C(=O)c3ccccc3C2=O)cc1 (configuration not stated)	CCR6 antag 59 (no result: APJ ag, APJ antagonist)
COC1=C(Br)C(=O)c2ncccc2C1=O	CCR6 antag 78.7, CXCR6 block 58.8 (no result: APJ ag, APJ antagonist)
COc1ccc(NC(=O)CSc2nc3sc(C)cc3c(=O)n2C)c(OC)c1	none
Cn1nc(C(=O)Nc2c(-c3ccccc3)nc3sccn23)c2ccccc2c1=O	none
Cc1cc(N(CCO)CCO)ccc1N=Nc1cc(F)ccc1F	APJ antagonist 61
CCOc1ccc2nc(N3C(=O)CNC3=S)sc2c1	CCR6 antag 60
O=C1C=CC(=O)N1c1ccc(OC(F)F)cc1	CXCR6 block 103 (no result: APJ ag, CCR6 antag, APJ antagonist)
CCOc1ccc(N=C2C(=O)N(CN3CCOCC3)c3ccccc32)cc1	CCR6 antag 59
CC(C)C(=O)N(c1cc2sc(=O)oc2c2ccccc12)S(=O)(=O)c1cccs1	EBI2 antag 49
CC(=O)n1cc([C@H]2C=C(C(=O)N3CCN(Cc4ccc5c(c4)OCO5)CC3)O[C@@H](OCc3ccc(CO)cc3)C2)c2ccccc21	none
S=C(NNc1ccnc2cc(Cl)ccc12)Nc1ccc(Cl)cc1Cl	CCR6 antag 54
COc1ccc(/C=C/c2nc(S(=O)(=O)c3ccccc3)c(N(C)C)o2)cc1	none
Cc1ccc(-c2cc(C(=O)N3CCCc4ccccc43)c3ccccc3n2)cc1	none
Cc1ccc(N=C2C(=O)Nc3ccc(C)c(Br)c32)cc1	CCR6 antag 99
Cc1cc(C)cc(-n2ncc3c2CCCC3NC(=O)CCN2CCCC2=O)c1 (configuration not stated)	none
CN(CC(=O)Nc1ccc(N2CCOCC2)cc1)C(=O)CCc1cc(C(C)(C)C)c(O)c(C(C)(C)C)c1	none
CSc1ccc(C(=O)C2CCCN(C(=O)CCc3c(C)nn(C)c3C)C2)cc1 (configuration not stated)	none
COc1ccc(-c2cc(C(=O)N3CCN(c4ccccc4OC)CC3)no2)cc1OC	none
COc1ccccc1N1CCN(C(=O)CC(NC(=O)c2ccccc2Cl)c2ccccc2)CC1 (configuration not stated)	none
Cc1ccc(-c2cnc3c(Nc4cccc(OC(F)(F)C(F)F)c4)nccn23)cc1	none (no result: APJ ag, CCR6 antag, APJ antagonist)
Cc1cccc(NC(=O)CSCC(=O)N2CCN(C(=O)c3ccco3)CC2)c1	none
CCCC(C)(C)C(=O)N1CCC1(C)C(=O)NS(=O)(=O)c1cccc(Cl)c1 (configuration not stated)	none (no result: APJ ag, CCR6 antag, APJ antagonist)
CCOc1ccc(S(=O)(=O)N2CCN(S(=O)(=O)c3ccc(C(C)=O)cc3)CC2)cc1	none
CSCCC(NC(=O)c1ccccc1Cl)C(=O)NC1CCN(Cc2ccccc2)CC1 (configuration not stated)	none
COc1ccc(C(=O)NC(=S)Nc2ccccc2N2CCCCC2)cc1[N+](=O)[O-]	CCR6 antag 72
